What is called EC50 is the midpoint of the concentration-response curve. Usually Kd stands for the free concentration of one partner at which half of the binding sites on the other are occupied at equilibrium, for simple one-to-one binding. Read a high Kd as weaker binding.

Drawing on ChEMBL document CHEMBL4808196, “Dual Bcl-XL /Bcl-2 inhibitors discovered from DNA-encoded libraries using a fragment pairing strategy” (Bioorg Med Chem, 2021), this text covers EC50, Activity and Kd for 2 compounds.

Calls of active or inactive are those of the source. The calls are words filed in the database; no cut-off is given here.

One experiment concerns K562. Nature of the experiment: Cytotoxicity against human K562 cells assessed as cell survival measured after 72 hrs by MTT assay. Type of experiment: cell-based. To be noted: K562, 72 h. In outline: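 MTT viability assay: 10^4 cells/well seeded and held overnight at 37 C, 5% CO2 (K562 in IMDM with 10% FCS). Serially diluted compounds added for 72 h of exposure. MTT added at 0.3 mg/ml final for 4 h at 37 C. Formazan dissolved in 10% SDS/0.01 N HCl, absorbance read at 560/690 nm. EC50 from concentration–response plot.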

For experiment [1], the target named is T1, Bcl-2-like protein 1 (Homo sapiens, UniProt Q07817). Put plainly: Binding affinity to Bcl-XL (unknown origin) using Bim peptide by surface plasmon resonance-based competition assay. In outline: (§1)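 SPR competition on a streptavidin chip carrying 2800 RU biotinylated ligand. Flowed 0.5 µM Bcl-XL alone or premixed with 1.0 µM native BH3 peptide: Bim 26mer or Puma 25mer. Binding responses compared.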
T1 sequence (Q07817 whole entry): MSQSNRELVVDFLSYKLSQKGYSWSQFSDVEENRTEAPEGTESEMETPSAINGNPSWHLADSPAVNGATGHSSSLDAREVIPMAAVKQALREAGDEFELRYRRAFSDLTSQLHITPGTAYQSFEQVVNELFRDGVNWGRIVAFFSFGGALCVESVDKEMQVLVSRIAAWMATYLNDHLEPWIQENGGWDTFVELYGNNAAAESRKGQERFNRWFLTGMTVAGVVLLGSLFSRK
On the technique in general: SPR reads the build-up and loss of mass on a sensor chip optically.

Experiment [2] concerns the target Induced myeloid leukemia cell differentiation protein Mcl-1 (Homo sapiens, UniProt Q07820). Put plainly: Binding affinity to Mcl-1 (unknown origin) measured by surface plasmon resonance based pull down assay. In short, it runs like this: (§2)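 Biotinylated ligand (2800 RU) immobilised on a streptavidin SPR chip. Bcl protein in HBS-EP running buffer injected at 0.5, 0.25, 0.125 and 0.062 µM. Association 120 s, dissociation 240 s, 30 µl/min, 25 C. Surface regenerated with a 5 s pulse of 10 mM NaOH. KD estimated by kinetic fitting.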

Experiment [3] addresses T1, Bcl-2-like protein 1. Put plainly: Competitive binding affinity to Bcl-XL (unknown origin) using ABT-199 by western blot based pull down assay. (Immunoblotting shows a protein as a band on a membrane.)
For experiment [4], the target named is Apoptosis regulator Bcl-2 (Homo sapiens, UniProt P10415). Put plainly: Binding affinity to Bcl-2 (unknown origin) measured by surface plasmon resonance based […]. In outline:
as §2

The target of experiment [5] is T1, Bcl-2-like protein 1. Put plainly: Binding affinity to Bcl-XL (unknown origin) using puma peptide by surface plasmon resonance-based competition assay. To be noted: dose 1.0 µM. In outline:
as §1

Experiment [6] addresses T1, Bcl-2-like protein 1. Nature of the experiment: Binding affinity to recombinant Bcl-XL (unknown origin) premixed with human HeLa cell lysate incubated for 1 hr by SDS PAGE Western blot based pull down assay. The class given is subcellular. In outline:
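Streptavidin magnetic beads loaded with 100 µM biotinylated compound in PBS-T for 30 min, washed, then equilibrated in HBS-EP. His-tagged recombinant Bcl-XL (0.2 µM) spiked into 10 µg HeLa lysate and incubated with beads for 1 h with rotation. Three washes, heat elution in SDS buffer (95 C, 5 min), SDS-PAGE, anti-His western blot.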

The target of experiment [7] is T1, Bcl-2-like protein 1. Put plainly: Binding affinity to Bcl-xl (unknown origin) measured by surface plasmon resonance based pull down assay. In short, it runs like this:
as §2

Sequence of Apoptosis regulator Bcl-2 (P10415 whole entry): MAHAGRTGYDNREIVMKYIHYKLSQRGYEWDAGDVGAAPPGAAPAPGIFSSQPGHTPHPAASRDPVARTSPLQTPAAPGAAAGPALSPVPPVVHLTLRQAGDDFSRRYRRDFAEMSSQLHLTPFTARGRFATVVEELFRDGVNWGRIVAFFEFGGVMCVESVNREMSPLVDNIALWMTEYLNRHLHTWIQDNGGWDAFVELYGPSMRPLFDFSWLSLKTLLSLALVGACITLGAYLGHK
Sequence of Induced myeloid leukemia cell differentiation protein Mcl-1 (Q07820 whole entry): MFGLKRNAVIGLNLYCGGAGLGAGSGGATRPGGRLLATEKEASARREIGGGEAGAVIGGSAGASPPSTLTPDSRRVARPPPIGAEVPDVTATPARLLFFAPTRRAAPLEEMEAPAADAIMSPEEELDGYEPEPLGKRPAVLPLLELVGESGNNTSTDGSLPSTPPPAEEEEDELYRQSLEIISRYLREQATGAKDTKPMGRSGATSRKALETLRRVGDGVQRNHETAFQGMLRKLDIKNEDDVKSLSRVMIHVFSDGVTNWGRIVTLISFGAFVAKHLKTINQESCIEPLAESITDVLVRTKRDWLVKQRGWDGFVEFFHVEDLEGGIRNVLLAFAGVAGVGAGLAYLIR

As to `CC1(C)CCC(CN2CCN(c3ccc(C(=O)NS(=O)(=O)c4ccc(NCC5CCOCC5)c([N+](=O)[O-])c4)c(Oc4cnc5[nH]ccc5c4)c3)CC2)=C(c2ccc(Cl)cc2)C1` [VENETOCLAX], in the experiment on K562, the EC50 stood at 2100 nM.

As for `CC(C)C(NC1=NS(=O)(=O)c2ccccc21)C(=O)NCC(NC(=O)C1(NC(=O)COc2ccccc2-c2n[nH]c3ccc(Cl)cc23)CC1)C(=O)NC(=O)CCCCC[C@@H]1SC[C@@H]2NC(=O)N[C@@H]21` (some centres undefined), the result on Bcl-2-like protein 1 [1], at Bcl-2-like protein 1 [3], on Bcl-2-like protein 1 [5] and at Bcl-2-like protein 1 [6] was Active. For the same compound, the Kd in experiment [2] was 1240 nM; in experiment [4], 21 nM; on Bcl-2-like protein 1 [7], 96 nM. Also, the EC50 in the experiment with K562 amounted to 1720 nM.
